In ChEMBL document CHEMBL5365542, “Difluoromethyl-1,3,4-oxadiazoles Are Selective, Mechanism-Based, and Essentially Irreversible Inhibitors of Histone Deacetylase 6” (J Med Chem, 2023):
The source made the active and inactive calls. The rule behind the calls is not given here.

Legend:
[1] = target: T1, Protein deacetylase HDAC6 (Homo sapiens) (UniProt Q9UBN7); assay: (§1) Irreversible inhibition of N-terminal GST tagged human recombinant HDAC6 (1 to 1215 residues) expressed in Sf9 insect cells using Z-Lys(Ac)-AMC as fluorogenic substrate at 2.5 uM preincubated for 1 hr followed by 100-fold dilution and substrate addition measured every 0.5 mins for 60 mins by microplate reader analysis
T1 sequence (whole entry): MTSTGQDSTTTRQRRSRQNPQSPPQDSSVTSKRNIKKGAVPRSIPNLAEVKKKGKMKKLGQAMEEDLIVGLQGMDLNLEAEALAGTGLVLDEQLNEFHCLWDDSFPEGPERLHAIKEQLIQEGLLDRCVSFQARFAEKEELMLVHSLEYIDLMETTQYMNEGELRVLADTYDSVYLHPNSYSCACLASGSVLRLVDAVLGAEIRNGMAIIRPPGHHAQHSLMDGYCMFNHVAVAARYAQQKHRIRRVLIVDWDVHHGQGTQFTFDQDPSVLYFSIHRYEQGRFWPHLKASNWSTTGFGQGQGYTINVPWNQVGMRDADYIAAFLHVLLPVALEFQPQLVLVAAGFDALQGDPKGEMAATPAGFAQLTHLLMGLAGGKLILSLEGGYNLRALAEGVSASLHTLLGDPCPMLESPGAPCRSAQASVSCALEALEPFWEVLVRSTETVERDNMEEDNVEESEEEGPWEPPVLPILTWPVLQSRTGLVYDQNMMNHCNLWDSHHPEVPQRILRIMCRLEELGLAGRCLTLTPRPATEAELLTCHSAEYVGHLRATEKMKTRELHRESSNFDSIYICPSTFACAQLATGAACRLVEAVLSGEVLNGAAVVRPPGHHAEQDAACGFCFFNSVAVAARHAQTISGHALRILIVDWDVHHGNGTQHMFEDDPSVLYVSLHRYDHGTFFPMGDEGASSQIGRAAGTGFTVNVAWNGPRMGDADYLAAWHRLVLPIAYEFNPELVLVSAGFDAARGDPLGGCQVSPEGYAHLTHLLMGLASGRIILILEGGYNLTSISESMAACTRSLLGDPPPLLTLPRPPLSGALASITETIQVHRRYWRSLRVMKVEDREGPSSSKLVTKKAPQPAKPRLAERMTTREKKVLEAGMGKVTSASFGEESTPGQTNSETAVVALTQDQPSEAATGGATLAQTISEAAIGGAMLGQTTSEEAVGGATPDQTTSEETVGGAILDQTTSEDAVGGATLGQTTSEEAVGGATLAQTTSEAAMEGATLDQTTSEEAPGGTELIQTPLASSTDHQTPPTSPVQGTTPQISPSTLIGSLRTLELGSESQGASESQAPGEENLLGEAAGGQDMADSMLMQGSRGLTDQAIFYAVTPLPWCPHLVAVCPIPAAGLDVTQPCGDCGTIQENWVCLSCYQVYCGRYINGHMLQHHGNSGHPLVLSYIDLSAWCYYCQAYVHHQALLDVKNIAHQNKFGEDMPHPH
Outline: (§2)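 It was then diluted 100-fold in buffer or in inhibitor at the original concentration. Finals were 220 pg/μL enzyme, 93 μM ZMAL and 20 ng/μL trypsin. AMC release was read every 0.5 min for 60 min at 37 °C; triplicates.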

[2] = target: T2, Histone deacetylase 6 (Danio rerio) (UniProt F8W4B7); assay: Irreversible inhibition of Danio rerio HDAC6 using RHKK(Ac)-AMC as fluorogenic substrate at 100 uM preincubated for 1 hr followed by dialysis for 21 hrs and substrate addition for 30 mins by microplate reader analysis; details: Sf9
T2 sequence (whole entry): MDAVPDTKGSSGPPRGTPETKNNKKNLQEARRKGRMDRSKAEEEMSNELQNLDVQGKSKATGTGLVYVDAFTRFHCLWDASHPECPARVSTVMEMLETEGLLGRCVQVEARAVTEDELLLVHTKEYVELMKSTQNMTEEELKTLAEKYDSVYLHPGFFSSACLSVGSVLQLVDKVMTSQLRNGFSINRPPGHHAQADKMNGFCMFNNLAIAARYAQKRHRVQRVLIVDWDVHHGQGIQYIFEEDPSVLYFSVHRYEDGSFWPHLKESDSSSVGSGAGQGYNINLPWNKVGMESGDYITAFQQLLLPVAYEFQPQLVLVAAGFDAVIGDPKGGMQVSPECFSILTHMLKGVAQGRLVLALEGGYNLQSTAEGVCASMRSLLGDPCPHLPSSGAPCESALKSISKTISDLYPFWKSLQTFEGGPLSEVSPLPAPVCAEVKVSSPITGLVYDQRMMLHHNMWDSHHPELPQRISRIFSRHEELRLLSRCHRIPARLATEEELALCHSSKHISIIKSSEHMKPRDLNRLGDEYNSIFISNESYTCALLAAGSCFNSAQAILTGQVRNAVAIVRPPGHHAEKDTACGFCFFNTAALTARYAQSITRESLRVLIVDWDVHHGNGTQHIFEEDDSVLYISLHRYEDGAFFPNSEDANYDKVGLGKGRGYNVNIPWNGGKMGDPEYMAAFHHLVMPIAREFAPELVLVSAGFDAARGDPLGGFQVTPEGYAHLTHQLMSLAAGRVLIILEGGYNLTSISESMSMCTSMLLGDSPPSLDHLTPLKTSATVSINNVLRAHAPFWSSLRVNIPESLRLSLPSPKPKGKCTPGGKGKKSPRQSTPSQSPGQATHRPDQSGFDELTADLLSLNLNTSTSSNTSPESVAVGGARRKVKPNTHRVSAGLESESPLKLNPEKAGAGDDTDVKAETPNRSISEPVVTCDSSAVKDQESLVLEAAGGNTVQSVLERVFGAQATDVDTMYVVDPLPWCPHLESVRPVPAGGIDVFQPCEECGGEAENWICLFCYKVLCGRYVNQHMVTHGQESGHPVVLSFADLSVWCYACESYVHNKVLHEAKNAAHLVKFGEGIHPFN
Outline: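 zCD2 at 1 μM was incubated with 100 μM inhibitor for 1 h, then dialysed at 4 °C against HEPES pH 7.5 buffer with 0.25% DMSO, overnight, sampled at 6 and 21 h. Each sample was mixed with 250 μM RHKK(Ac)-AMC (pre-mix level) for 30 min. Trypsin/TSA developer was then added and fluorescence read at ex 360/em 460. Triplicates.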

[3] = target: T1, Protein deacetylase HDAC6 (Homo sapiens); assay: (§3) Binding affinity to N-terminal GST tagged human recombinant HDAC6 (1 to 1215 residues) expressed in Sf9 insect cells using Z-Lys(Ac)-AMC as fluorogenic substrate assessed as induced-fit mechanism by measuring hyperbolic relationship between Kobs and inhibitor concentration measured every 0.5 mins for 45 mins
Outline: (§4)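 Finals were 220 pg/μL enzyme, 93.0 μM ZMAL (5× KM; KM 19.27 μM) and 20 ng/μL trypsin. AMC read continuously (ex 360/em 460) at 37 °C. Curves fitted for kobs, then kobs vs [I] fitted; triplicates.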

[4] = target: T1, Protein deacetylase HDAC6 (Homo sapiens); assay: as §1, with “6.5” for “2.5”; outline: as §2
[5] = target: T1, Protein deacetylase HDAC6 (Homo sapiens); assay: as §3, with “single step slow binding” for “induced-fit”, “linear” for “hyperbolic”; outline: as §4

`FC(F)c1nnc(-c2cnc(NCc3ccccc3)nc2)o1` was tested, and the inhibition [1] was “Active”, the inhibition [2] was “Active” and the Activity [3] was “Active”.

With `FC(F)(F)c1nnc(-c2cnc(NCc3ccccc3)nc2)o1` the inhibition [4] was “inactive” and the Activity [5] was “Active”.
